Experimental data from ChEMBL document CHEMBL1146530, “Antihyperglycemic effect of puerarin in streptozotocin-induced diabetic rats” (2003).
Active and inactive are the calls of the source. The calls are words filed in the database; no cut-off is given here.

Tests used:
[1] = Antihyperglycemic activity against STZ- induced diabetic Wistar rat soleus muscle assessed as 2-[1-14C]-deoxy-D-glucose uptake at 100 umol/L after 30 mins relative to control; assay type: functional
Outline: (§1)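 Soleus muscle strips ([…]) from rats made diabetic with STZ (60 mg/kg iv), used 2 weeks later. Strips were preincubated 30 min in KRBB (37 °C, pH 7.4, 1 mmol/L glucose, 1% fatty acid-free BSA, 5% CO2 in O2), then exposed to test agent 30 min. Next came 2-[1-14C]-deoxy-D-glucose (1 µCi/mL) for 5 min. Strips were dissolved in NaOH and counted by β-counting. Nonspecific uptake was defined with 20 µmol/L cytochalasin B and subtracted. Results are given as % of KRBB-only basal uptake. The 1 nmol/L insulin reference was run the same way.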

[2] = organism: Rattus norvegicus; assay: Antihyperglycemic activity against STZ- induced diabetic Wistar rat soleus muscle assessed as 2-[1-14C]-deoxy-D-glucose uptake after 30 mins; assay type: functional, tissue-based; outline: as §1
[3] = system: Rattus norvegicus; assay: Antihyperglycemic effect in normal Wistar rat assessed as decrease in plasma glucose level at 15 mg/kg, iv measured after 5 mins of glucose challenge by intravenous glucose challenge test
[4] = system: Rattus norvegicus; assay: Antihyperglycemic effect in STZ- induced diabetic Wistar rat model assessed as decrease in plasma glucose level at 15 mg/kg, iv tid every 8 hrs for 3 days; assay type: functional
Outline: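 STZ-diabetic rats were dosed at 15.0 mg/kg iv into the tail vein every 8 h (tid) for 3 days. Vehicle-treated diabetic and normal rats served as comparisons. Plasma glucose was measured in fasting animals after the final dose.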

[5] = system: Rattus norvegicus; assay: Antihyperglycemic effect in normal Wistar rat assessed as decrease in plasma glucose level at 15 mg/kg, iv measured after 15 mins of glucose challenge by intravenous glucose challenge test
[6] = Antihyperglycemic activity against STZ- induced diabetic Wistar rat soleus muscle assessed as 2-[1-14C]-deoxy-D-glucose uptake at 0.01 umol/L after 30 mins relative to control; assay type: functional; outline: as §1
[7] = system: Rattus norvegicus; assay: Antihyperglycemic effect in STZ- induced diabetic Wistar rat model assessed as reduction in plasma glucose level at 15 mg/kg, iv measured after 30 mins; assay type: functional; design: scale not given: the % may be the effect or the level left
Outline: (§2)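 Fasting STZ-diabetic rats (60 mg/kg iv, 2 weeks earlier; glucose ≥20 mmol/L) got a single tail-vein bolus (5.0-20.0 mg/kg in normal saline). Vehicle controls received the same volume. Tail-vein blood was drawn 30 min later under pentobarbital (30.0 mg/kg ip). Plasma glucose was measured by enzymatic kit at 37 °C for 10 min, run in duplicate. n = 8 per group; mean ± SEM.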

[8] = system: Rattus norvegicus; assay: Induction of GLUT4 protein level in STZ- induced diabetic Wistar rat soleus muscle at 15 mg/kg, iv tid every 8 hrs for 3 days by Western blot relative to vehicle treated normal rat; assay type: functional
Outline: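 Same 3-day tid 15.0 mg/kg iv regimen. Soleus homogenate (50 µg protein) was run on 10% SDS-PAGE and transferred to PVDF. Blots were probed overnight at 4 °C with mouse anti-rat GLUT4 (1:1000); β-tubulin (1:500) served as loading control. Detection was by peroxidase secondary and ECL, with densitometry at 45 kDa (GLUT4) and 50 kDa (β-tubulin). n = 4.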

[9] = system: Rattus norvegicus; assay: Antihyperglycemic effect in STZ- induced diabetic Wistar rat model assessed as reduction in plasma glucose level at 20 mg/kg, iv measured after 30 mins; assay type: functional, organism-based; design: dose 20 mg/kg; outline: as §2
[10] = target: Solute carrier family 2, facilitated glucose transporter member 4 (Rattus norvegicus) (UniProt P19357); assay: Induction of GLUT4 protein level in STZ- induced diabetic Wistar rat soleus muscle at 15 mg/kg, iv tid every 8 hrs for 3 days by Western blot relative to beta-tubulin expression
[11] = system: Rattus norvegicus; assay: Antihyperglycemic effect in normal Wistar rat assessed as reduction in plasma glucose level at 15 mg/kg, iv measured after 30 mins by intravenous glucose challenge test
[12] = system: Rattus norvegicus; assay: Antihyperglycemic effect in iv dosed STZ- induced diabetic Wistar rat model assessed as reduction in plasma glucose level measured after 30 mins; assay type: functional, organism-based; outline: as §2
[13] = system: Rattus norvegicus; assay: Induction of GLUT4 mRNA level in STZ- induced diabetic Wistar rat soleus muscle at 15 mg/kg, iv tid every 8 hrs for 3 days by Northern blot relative to beta-actin expression; assay type: functional
Outline: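 Rats received 15.0 mg/kg iv tid (every 8 h) for 3 days and were killed fasting. Soleus total RNA (20 µg) was denatured in formaldehyde/formamide at 55 °C and run on a 1.2% agarose/formaldehyde gel. Blots were probed with [α-32P]dCTP-labelled probe at 65 °C for 2 h and washed to 0.1× SSC/0.1% SDS at 40 °C. GLUT4 was normalized to β-actin; n = 4, mean ± SEM.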

Structure (SMILES): O=c1c(-c2ccc(O)cc2)coc2c([C@@H]3O[C@H](CO)[C@@H](O)[C@H](O)[C@H]3O)c(O)ccc12 [PUERARIN]
- Activity [1]: 145%
- Activity [2]: Dose-dependent effect
- Activity [3]: 13.4 mmol/L
- Activity [4]: 16.5 mmol/L
- Activity [5]: Active
- Activity [6]: 108%
- Activity [7]: 33.5%
- Activity [8]: 80%
- Activity [9]: Active
- Activity [10]: 0.88 a.u.
- Activity [11]: 3.9 mmol/L
- Activity [12]: Dose-dependent effect
- Activity [13]: 1.01 a.u.
